Measured values from different studies.
Compare with care: the assays were run in different laboratories.
Target: Tyrosine-protein kinase Fyn (FYN, Homo sapiens, UniProt P06241)

| SMILES | observed | mode | technique | concentration | quantity | value |
| --- | --- | --- | --- | --- | --- | --- |
| Cc1nn(C)cc1-c1nc2c(N3CCN(Cc4ccc(Cl)cc4)CC3)c(Cl)cnc2[nH]1 | binding | – | competition with immobilised ligand | 1 µM | remaining binding | 100% |
| N#CC1(c2ccccn2)CCN(Cc2cc(C(=O)O)c(=O)n3ccccc23)CC1 | cell-free assay | – | competition with immobilised ligand | 1 µM | remaining binding | 99% |
| C#Cc1n[nH]c2c(-c3cn([C@@H](C)c4ccccn4)c(=O)[nH]c3=O)cc(F)cc12 | enzyme activity | inhibitor | – | 0.1 µM | inhibition | 1.4% |
| Cn1cncc1[C@](O)(COc1ccc(C#N)cc1-c1ccc(OC(F)(F)F)cc1)c1ccc(C#N)cc1 | cell-free assay | – | competition with immobilised ligand | 1 µM | remaining binding | 100% |
| COc1ncccc1-c1cnn2ccc(N3CCN(C(=O)OC(C)C)CC3)nc12 | binding | – | competition with immobilised ligand | 1 µM | remaining binding | 49% |
| O=c1[nH]c2ccccc2n1C1CCN(Cc2ccc(-c3[nH]c4cc5ncnc5cc4nc3-c3ccccc3)cc2)CC1 | cell-free assay | – | – | 0.5 µM | remaining signal | 101% |
| C#Cc1n[nH]c2c(-c3cn([C@@H](C)c4ccccc4)c(=O)[nH]c3=O)cc(F)cc12 | enzyme activity | inhibitor | – | 0.1 µM | inhibition | 0.7% |
| Cn1cc(-c2cccc(N3CCc4c(sc5c4CC(C)(C)C5)C3=O)c2CO)cc(Nc2ccncn2)c1=O | enzyme activity | inhibitor | – | 1 µM | inhibition | 6% |
| O=C(Nc1cccnn1)N1CCN([C@@H]2CCOc3cc(C(F)(F)F)ccc32)CC1 | enzyme activity | inhibitor | – | 20 µM | inhibition | 0% |
| Cn1cc(-c2cc(F)cc(N3CCn4c(cc5c4CCCC5)C3=O)c2CO)cc(Nc2ccc(N3CCN(C4COC4)CC3)cn2)c1=O | enzyme activity | inhibitor | – | 0.1 µM | inhibition | 8% |
| Nc1ncc(-c2nc(N3CCOCC3)nc(N3CCOCC3)n2)c(C(F)F)n1 | binding | – | competition with immobilised ligand | 10 µM | remaining binding | 100% |
| Cc1ncc(C)n2nc(/C=C/c3nc(N4CCCC4)cc(N4CCOCC4)n3)nc12 | enzyme activity | inhibitor | – | 10 µM | inhibition | 9% |
| CC(C)(C)c1cc(C=C(C#N)C#N)cc(Br)c1O | enzyme activity | inhibitor | – | 0.5 µM | remaining activity | 67.2% |
